This is an account of results in ChEMBL document CHEMBL3108699, “Small azobenzene derivatives active against bacteria and fungi” (2013).

Assay [1] relates to Listeria monocytogenes. The experiment in a line: Antimicrobial activity against Listeria monocytogenes after 24 hrs by microbroth dilution method. Type of assay: functional. Conditions: read-out: MIC100. An outline of the steps:
(§1)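 Two-fold serial dilutions, six replicates each, inoculated with about 5 × 10^5 CFU/mL in cation-adjusted Mueller-Hinton broth 2. Incubated at 37 °C, 160 rpm, 24 h. OD600 taken at 0 and 24 h; T0 subtracted; % inhibition calculated relative to the bacteria-plus-broth control. MIC is the lowest concentration giving 100% inhibition.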
Background: In broth dilution the organism is exposed to a series of concentrations in liquid medium.

Assay [2] deals with Staphylococcus aureus. The experiment in a line: Antibiofilm activity against Staphylococcus aureus A170 at 25 ug/ml after 24 hrs by crystal violet staining method relative to control. The format is functional, organism-based.
Assay [3] relates to Salmonella typhimurium. The experiment in a line: Antimicrobial activity against Salmonella typhimurium after 24 hrs by microbroth dilution method. Type of assay: functional, Salmonella enterica subsp. enterica serovar Typhimurium. The note with it: Salmonella enterica, read-out: MIC100. An outline of the steps: as §1
Assay [4] relates to Pseudomonas aeruginosa. In words: Antimicrobial activity against Pseudomonas aeruginosa ATCC 27853 after 24 hrs by microbroth dilution method. The format is functional. Conditions: ATCC 27853, 24 h, read-out: MIC100. An outline of the steps: as §1
The test system of assay [5] is Staphylococcus aureus. The experiment in a line: Antimicrobial activity against Staphylococcus aureus A170 after 24 hrs by microbroth dilution method. Type of assay: functional. The note with it: A170, 24 h, read-out: MIC100. The method in brief:
as §1

For assay [6], the system named is Candida albicans. The experiment in a line: Antimicrobial activity against Candida albicans SC5314 assessed as inhibition of hyphae formation after 24 hrs by inverted microscopy. The format is functional, organism-based. The method in brief:
(§2)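 Stationary yeast cells at 6 × 10^6 cells/mL in pre-warmed hypha-inducing RPMI 1640 (2.5% fetal calf serum, 20 mM HEPES, 2 mM L-glutamine, 16 mM NaHCO3, pH 7.0). Compound at 1–50 […]. After 24 h at 37 °C, wells examined by inverted microscope for morphology and hyphae formation.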

For assay [7], the system named is Candida albicans. The experiment in a line: Antimicrobial activity against Candida albicans SC5314 assessed as inhibition of germination at 10 ug/ml after 24 hrs by inverted microscopy. The format is functional, organism-based. An outline of the steps: as §2
Assay [8] has as its system Staphylococcus aureus. In words: Induction of degradation of Staphylococcus aureus A170 biofilm at 30 ug/ml after 24 hrs by crystal violet staining method relative to control. The format is functional. Conditions: in the assay text read “after 8 hrs” for “after 24 hrs”.
Assay [9] deals with Staphylococcus aureus. In words: Induction of degradation of Staphylococcus aureus A170 biofilm at 50 ug/ml assessed as concentration required for complete degradation after 24 hrs by crystal violet staining method relative to control. The note with it: in the assay text read “after 8 hrs” for “after 24 hrs”. Type of assay: functional.
For assay [10], the system named is Candida albicans. In words: Induction of degradation of Candida albicans SC5314 biofilm at 20 ug/ml after 24 hrs by XTT assay relative to vehicle-treated control. The format is functional, organism-based. Conditions: in the assay text read “after 8 hrs” for “after 24 hrs”. (Tetrazolium dyes change colour on reduction, which living cells bring about.)
The test system of assay [11] is Candida albicans. In words: Antibiofilm activity against Candida albicans SC5314 at 8 to 60 ug/ml after 24 hrs by crystal violet staining method relative to control. The format is functional, organism-based.
In assay [12] the test system is Candida albicans. In words: Antimicrobial activity against Candida albicans SC5314 after 24 hrs by microbroth dilution method. Type of assay: functional. Conditions: SC5314, 24 h, read-out: MIC100. An outline of the steps: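 CLSI broth microdilution in RPMI 1640 (L-glutamine, no glucose or NaHCO3) buffered to pH 7.0 with 0.165 M MOPS. Two-fold serial dilutions inoculated with 2.5 × 10^3 yeast/mL and incubated at 35 °C for 24 h, using three plates. MIC read visually as the lowest concentration giving optically clear wells versus the drug-free control.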

Assay [13] deals with Staphylococcus aureus. The experiment in a line: Antibiofilm activity against Staphylococcus aureus A170 at 30 ug/ml after 24 hrs by crystal violet staining method relative to control. Type of assay: functional, organism-based.

≈ marks a conversion by molar mass, not a printed value. Calls of active or inactive are those of the source. No cut-off for these calls is given here.

As for `CCCc1cc(/N=N/c2ccc(O)cc2)ccc1O`, the MIC in assay [1] was 25 µg/mL (≈ 97.5 µM); in assay [3] it was above 60 µg/mL; in assay [4], above 60 µg/mL; in [5] it was 20 µg/mL (≈ 78 µM); in assay [12], 20 µg/mL (≈ 78 µM). Moreover, the outcome in assay [2], in assay [10] and in assay [11] was Active. Besides, the inhibition result in assay [6] is “Dose-dependent effect”. Besides, the inhibition entry in assay [7] is “Active”. For the same molecule, the Activity was above 60% in [8] and 50 µg/mL in assay [9].

Regarding `CCc1cc(/N=N/c2ccc(O)cc2)ccc1O`, the MIC is 50 µg/mL (≈ 206 µM) in assay [1]; above 60 µg/mL in assay [3]; above 60 µg/mL in assay [4]; 30 µg/mL (≈ 124 µM) in assay [5]; 30 µg/mL (≈ 124 µM) in [12]. Further, the result in [2], in [10] and in assay [11] was Active. Also, the Activity in assay [8] is above 60%; in [9] it was 50 µg/mL.

As to `Oc1ccc(/C=C/c2cc(O)cc(O)c2)cc1` [RESVERATROL], the MIC in assay [3] was above 400 µg/mL; in assay [4] it was above 400 µg/mL; in assay [5], 100 µg/mL (≈ 438 µM); in assay [12], above 128 µg/mL.

In the case of `Cc1cc(/N=N/c2ccc(O)cc2)cc(C)c1O`, the MIC in assay [1] is 25 µg/mL (≈ 103 µM); in assay [3], above 60 µg/mL; in assay [4] it was above 60 µg/mL; in assay [5] it was 20 µg/mL (≈ 82.5 µM); in assay [12] it was 17 µg/mL (≈ 70.2 µM). Besides, the Activity in [8] amounted to 40%; in assay [9] it was 50 µg/mL. Besides, the result in [10], in assay [13] and in assay [11] was Active.

As to `C=CCc1cc(/N=N/c2ccc(O)cc2)ccc1O`, the MIC in assay [1] was 25 µg/mL (≈ 98.3 µM); in assay [3] it was above 60 µg/mL; in assay [4], above 60 µg/mL; in [5] it was 20 µg/mL (≈ 78.7 µM); in [12], 20 µg/mL (≈ 78.7 µM). The outcome in assay [2], in [10] and in assay [11] was Active. Moreover, the Activity in assay [8] is above 60%; in [9] it was 50 µg/mL.

As to `C=CCc1cc(/N=N/c2ccc(O)cc2)cc(C)c1O`, the MIC is above 60 µg/mL in assay [1]; above 60 µg/mL in assay [3]; above 60 µg/mL in assay [4]; 25 µg/mL (≈ 93.2 µM) in assay [5]; 15 µg/mL (≈ 55.9 µM) in assay [12]. Further, the result in assay [2], in assay [10] and in assay [11] was Active. Further, the Activity was above 60% in assay [8] and 50 µg/mL in assay [9].
